Measurements taken from ChEMBL document CHEMBL2321840, “Synthesis and structure-activity relationships of indazole arylsulfonamides as allosteric CC-chemokine receptor 4 (CCR4) antagonists” (J Med Chem, 2013).
Values after ≈ are worked out from the molar mass of the structure shown.

Experiments:
[1] = tested on: HepG2; experiment: Cytotoxicity in human HepG2 cells assessed as effect on cell membrane; assay type: cell-based
[2] = organism: Oryctolagus cuniculus; experiment: Cardiotoxicity in rabbit assessed as effect on conduction; assay type: toxicity
[3] = tested on: Rattus norvegicus; experiment: Cardiotoxicity in rat at 30 to 300 mg/kg, po; assay type: toxicity, organism-based; design: dose 30-300 mg/kg, route oral; details: in vivo
Outline: (§1)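 Conscious rats were given oral doses of 30, 100 and 300 mg/kg. Body temperature, cardiovascular and electrocardiographic parameters were monitored.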

[4] = biological target: T1, C-X-C chemokine receptor type 2 (Homo sapiens, UniProt P25025); experiment: Antagonist activity at CXCR2 receptor (unknown origin) by [35S]GTPgammaS binding assay; assay type: functional
T1 sequence (P25025 whole entry): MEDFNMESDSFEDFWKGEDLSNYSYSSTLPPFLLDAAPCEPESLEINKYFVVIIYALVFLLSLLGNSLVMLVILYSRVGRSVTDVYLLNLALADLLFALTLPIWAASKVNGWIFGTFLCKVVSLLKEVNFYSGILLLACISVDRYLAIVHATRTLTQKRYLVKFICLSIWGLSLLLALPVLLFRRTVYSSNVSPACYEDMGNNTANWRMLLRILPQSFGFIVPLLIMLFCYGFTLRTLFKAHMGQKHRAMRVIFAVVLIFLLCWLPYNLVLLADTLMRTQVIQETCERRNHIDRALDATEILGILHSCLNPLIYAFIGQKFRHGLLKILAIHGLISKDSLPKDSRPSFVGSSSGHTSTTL

[5] = organism: Oryctolagus cuniculus; experiment: Cardiotoxicity in rabbit assessed as effect on cardiac repolarization; assay type: toxicity, Heart
[6] = Oral bioavailability in CD rat at 30 mg/kg administered as suspension; assay type: ADME, organism-based; details: in vivo
[7] = organism: Oryctolagus cuniculus; experiment: Cardiotoxicity in rabbit assessed as effect on contractility; assay type: toxicity
[8] = biological target: C-C chemokine receptor type 2 (Homo sapiens, UniProt P41597); experiment: Antagonist activity at CCR2 receptor (unknown origin) by [35S]GTPgammaS binding assay; assay type: functional
[9] = Equilibrium solubility of the compound in saline after 24 hrs by HPLC analysis; assay type: physicochemical
Outline: (§2)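 Solid compound was equilibrated 24 h in the stated medium: water, SGF pH 1.6, FeSSIF pH 6.5, FaSSIF pH 6.5 or saline. Dissolved compound was quantified by HPLC.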

[10] = in vivo; details: CD, rat, iv, 1 mg/kg
[11] = Dissociation constant, pKa of the compound; assay type: physicochemical
[12] = organism: Oryctolagus cuniculus; experiment: Cardiotoxicity in rabbit ventricular wedge assessed as cardiovascular issues upto 10 uM; assay type: toxicity, Cardiac ventricle
[13] = Plasma protein binding in human by equilibrium dialysis technique; assay type: ADME, cell-free; details: read-out: PPB (converted)
Outline: (§3)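 Rapid equilibrium dialysis in CD rat, beagle dog or human plasma, with compound at a nominal 1 μg/mL; n = 3.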

[14] = Equilibrium solubility of the compound in Britton-Robinson buffer at pH 2 after 24 hrs by HPLC analysis; assay type: physicochemical
Outline: (§4)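 Solid compound was equilibrated 24 h in Britton–Robinson buffer at the stated pH. Dissolved compound was quantified by HPLC.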

[15] = Volume of distribution at steady state in Beagle dog at 0.5 mg/kg, iv; assay type: ADME, organism-based, Canis lupus familiaris; design: dose 0.5 mg/kg, route intravenous; details: beagle, in vivo, read-out: Vdss
[16] = in vivo; details: beagle, dog, iv, 0.5 mg/kg
[17] = biological target: C-C chemokine receptor type 8 (Homo sapiens, UniProt P51685); experiment: Antagonist activity at CCR8 receptor (unknown origin) by [35S]GTPgammaS binding assay; assay type: functional
[18] = Lipophilicity, log D of the compound by chromatographic analysis; assay type: physicochemical
Outline: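 Chromatographic log D measured at pH 7.4.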

[19] = Chemical stability of the compound in PBS using DMSO at pH 7.4 after 100 hrs by NMR analysis; assay type: physicochemical; details: buffer, pH 7.4, 100 h
[20] = Oral bioavailability in CD rat at 1 mg/kg administered as suspension; assay type: ADME, organism-based; details: in vivo
Outline: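 Rats received an oral suspension of wet bead-milled material (particle size <1 μm), dosed at 1, 10 and 30 mg/kg.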

[21] = tested on: Rattus norvegicus; experiment: Toxicity in rat administered for 7 days; assay type: organism-based; details: in vivo, 168 h
[22] = biological target: C-C chemokine receptor type 5 (Homo sapiens, UniProt P51681); experiment: Antagonist activity at CCR5 receptor (unknown origin) by [35S]GTPgammaS binding assay; assay type: functional
[23] = Kinetic solubility of the compound in PBS using MeOH at pH 7.4 by NMR analysis; assay type: physicochemical; details: read-out: Kinetic_solubility
[24] = in vivo; details: beagle, dog, iv, 0.5 mg/kg; remark: listed apart in the source
[25] = Kinetic solubility of the compound by chemiluminescent nitrogen detection assay; assay type: physicochemical; details: read-out: Kinetic_solubility
[26] = Equilibrium solubility of the compound in water after 24 hrs by HPLC analysis; assay type: physicochemical; outline: as §2
[27] = biological target: T2, C-C chemokine receptor type 1 (Homo sapiens, UniProt P32246); experiment: Antagonist activity at CCR1 receptor (unknown origin) by [35S]GTPgammaS binding assay; assay type: functional
T2 sequence (P32246 whole entry): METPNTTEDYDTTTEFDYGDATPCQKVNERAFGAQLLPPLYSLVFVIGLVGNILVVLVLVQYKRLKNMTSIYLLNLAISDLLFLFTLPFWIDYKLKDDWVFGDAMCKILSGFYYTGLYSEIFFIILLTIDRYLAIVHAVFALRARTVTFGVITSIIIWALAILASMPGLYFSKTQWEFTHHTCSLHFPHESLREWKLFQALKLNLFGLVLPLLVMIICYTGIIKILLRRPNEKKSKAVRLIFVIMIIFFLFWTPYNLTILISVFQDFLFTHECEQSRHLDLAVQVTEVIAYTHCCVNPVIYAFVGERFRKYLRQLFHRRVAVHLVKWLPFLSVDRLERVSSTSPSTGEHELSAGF

[28] = Equilibrium solubility of the compound in Britton-Robinson buffer at pH 8 after 24 hrs by HPLC analysis; assay type: physicochemical; outline: as §4
[29] = Equilibrium solubility of the compound in Britton-Robinson buffer at pH 7 after 24 hrs by HPLC analysis; assay type: physicochemical; outline: as §4
[30] = Equilibrium solubility of the compound in Britton-Robinson buffer at pH 10 after 24 hrs by HPLC analysis; assay type: physicochemical; outline: as §4
[31] = Oral bioavailability in CD rat at 10 mg/kg administered as suspension; assay type: ADME, organism-based; details: in vivo
[32] = Plasma protein binding in CD rat by equilibrium dialysis technique; assay type: ADME, cell-free; details: read-out: PPB; outline: as §3
[33] = tested on: Rattus norvegicus; experiment: Toxicity in rat assessed as effect on body temperature at 30 to 300 mg/kg, po; assay type: organism-based; design: dose 30-300 mg/kg, route oral; details: in vivo; outline: as §1

Chain of C-C chemokine receptor type 5 (P51681 whole entry): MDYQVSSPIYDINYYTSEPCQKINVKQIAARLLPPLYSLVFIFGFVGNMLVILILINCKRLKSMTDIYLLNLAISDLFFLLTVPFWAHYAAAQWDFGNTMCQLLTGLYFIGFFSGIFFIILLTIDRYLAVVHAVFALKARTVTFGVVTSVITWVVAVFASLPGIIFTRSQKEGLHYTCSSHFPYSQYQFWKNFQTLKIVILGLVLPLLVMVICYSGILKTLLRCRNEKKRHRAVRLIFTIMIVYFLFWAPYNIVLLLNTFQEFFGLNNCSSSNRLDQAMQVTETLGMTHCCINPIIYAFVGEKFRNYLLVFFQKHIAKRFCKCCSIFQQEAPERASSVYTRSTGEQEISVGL
Chain of C-C chemokine receptor type 2 (P41597 whole entry): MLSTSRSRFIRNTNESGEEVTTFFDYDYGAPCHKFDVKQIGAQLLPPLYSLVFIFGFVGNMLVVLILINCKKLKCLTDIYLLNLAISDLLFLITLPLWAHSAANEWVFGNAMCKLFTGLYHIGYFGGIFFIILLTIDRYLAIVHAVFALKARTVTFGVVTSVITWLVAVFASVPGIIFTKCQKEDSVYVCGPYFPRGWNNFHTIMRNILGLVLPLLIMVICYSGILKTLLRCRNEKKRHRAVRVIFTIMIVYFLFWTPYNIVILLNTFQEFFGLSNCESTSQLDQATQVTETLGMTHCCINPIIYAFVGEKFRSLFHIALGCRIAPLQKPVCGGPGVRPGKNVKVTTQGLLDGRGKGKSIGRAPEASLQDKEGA
Chain of C-C chemokine receptor type 8 (P51685 whole entry): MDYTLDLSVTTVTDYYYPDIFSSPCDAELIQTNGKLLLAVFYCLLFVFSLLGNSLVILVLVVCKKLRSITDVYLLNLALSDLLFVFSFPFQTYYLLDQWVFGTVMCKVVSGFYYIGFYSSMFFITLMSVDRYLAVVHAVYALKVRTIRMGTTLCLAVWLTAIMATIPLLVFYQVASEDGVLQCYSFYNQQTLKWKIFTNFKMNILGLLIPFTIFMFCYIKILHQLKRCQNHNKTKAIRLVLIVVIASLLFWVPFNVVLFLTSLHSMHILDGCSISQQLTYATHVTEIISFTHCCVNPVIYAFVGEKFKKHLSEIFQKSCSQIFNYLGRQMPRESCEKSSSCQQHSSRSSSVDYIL

IC50 [4]: > 10 µM | bioavailability [6]: 101% | IC50 [8]: > 10 µM | solubility thermodynamic at 24 h [9]: 0.073 mg/mL (≈ 133 µM) | half-life [10]: 2.5 h | pKa [11]: 6.54 | fraction unbound [13]: 0.01 | solubility thermodynamic at 24 h [14]: 0.003 mg/mL (≈ 5.46 µM) | Vd [15]: 2.2 L/kg | clearance [16]: 0.54 L/h/kg | IC50 [17]: > 10 µM | chromatographic logD [18]: 4.3 | Stability [19]: Stable | bioavailability [20]: 53% | IC50 [22]: 6.31 µM | solubility kinetic [23]: > 0.27 mg/mL | half-life [24]: 2.6 h | solubility kinetic [25]: ≥ 0.162 mg/mL | solubility thermodynamic at 24 h [26]: 0.057 mg/mL (≈ 104 µM) | IC50 [27]: > 10 µM | solubility thermodynamic at 24 h [28]: 0.056 mg/mL (≈ 102 µM) | solubility thermodynamic at 24 h [29]: 0.01 mg/mL (≈ 18.2 µM) | solubility thermodynamic at 24 h [30]: 1.32 mg/mL (≈ 2410 µM) | bioavailability [31]: 80% | fraction unbound [32]: ≤ 0.01
Structure (SMILES): COc1cccc2c1c(NS(=O)(=O)c1ccc(Cl)s1)nn2Cc1cccc(CNC(=O)C(C)(C)O)c1
Activity [1]: Non-toxic | Activity [2]: Non-toxic | Activity [3]: Non-toxic | Activity [5]: Non-toxic | Activity [7]: Non-toxic | Activity [12]: Non-toxic | Activity [21]: Non-toxic | Activity [33]: Non-toxic
